Measurements as given in paper PMC5143172 (Leukemia, 2016).
Values belong to the molecule of their own block, whether it stands above or below them.

How the values were obtained:
XPO1 [1] = target: T1, XPO1 (Homo sapiens, UniProt O14980); experiment: XPO1 total protein in primary CLL cells; format: cell-based; conditions: 0.5 μM
In short: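 Freshly isolated patient CLL cells were treated with DMSO or 0.5 μM compound and harvested at 2, 4, 8 and 18 h (N=3). Cells were lysed in RIPA buffer, resolved by SDS-PAGE and immunoblotted for XPO1. Signal was detected by chemiluminescence and quantified by densitometry.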

MV4-11 = MV4-11 xenograft mouse model of AML; format: in vivo, NSG mice; conditions: day 21
IkB = experiment: Nuclear retention of IkB in CLL cells; format: cell-based, Human; conditions: 0.5 μM
In short: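 Treated primary CLL cells were fractionated into nuclear extracts with a commercial kit. Proteins were resolved by SDS-PAGE and probed with anti-IκB antibodies. Bands were detected by chemiluminescence and quantified by densitometry.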

primary AML samples = experiment: Proliferation assay; format: cell-based; conditions: Homo sapiens
In short: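 Primary AML cells came from blood or frozen bone marrow of three newly diagnosed, untreated patients, collected under informed consent. Viability was measured by WST-1 assay after treatment with the test compound.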

XPO1 [2] = target: T2, XPO1 (Saccharomyces cerevisiae, UniProt P30822, DEL377-413/T539C); experiment: Pull-down inhibition assay of XPO1 with immobilized NESs; format: biochemical; conditions: 10uM inhibitor
In short: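 Purified recombinant yeast XPO1 (2 μM) was pre-incubated with RanGTP (10 μM) and 10 μM inhibitor for varying times at 4°C. The mixture was rotated with immobilized GST-PKI NES for 1 h. After extensive washing, bound protein was resolved by SDS-PAGE and stained with Coomassie Blue.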

GC-DLBCL cell lines = experiment: Proliferation of GC-DLBCL cell lines by MTS; format: cell-based
Brain penetration, rat = format: in vivo
[3] = Brain penetration, monkey; format: in vivo
[4] = tested on: Eμ-TCL1 leukemic splenocytes; experiment: Eμ-TCL1-C57BL/6 transplant mouse model of CLL; format: in vivo, C57BL/6 mice
In short: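 CD19+CD5+ splenocytes (1×10^7) from an Eμ-TCL1 donor with active leukemia (>10% CD45+CD5+CD19+ in blood) and splenomegaly were injected into C57BL/6 mice by tail vein. At onset (≥10% CD45+CD5+CD19+), mice were randomized to oral gavage with vehicle (0.5% methylcellulose/1% Tween80), test compound 15 mg/kg daily or twice weekly, or ibrutinib 20 mg/kg. Blood flow cytometry was done weekly and spleen volume measured at euthanasia. Kaplan-Meier/log-rank, mixed-effects model, ANOVA (log-transformed, Dunnett).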

XPO1 [5] = target: T2, XPO1; experiment: Reversibility of inhibitor conjugation to XPO1; format: biochemical; conditions: 10uM inhibitor; dialysis or DTT, 24 hours
In short: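 XPO1 was incubated in triplicate with 10 μM inhibitor, then dialysed or treated with DTT. It was then used in a binding assay with RanGTP and immobilized GST-MVM NES, with bound proteins resolved by SDS-PAGE and Coomassie staining. XPO1 band intensities were quantified and expressed as percentage of DMSO-treated controls.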

primary CLL cells [6] = experiment: Cytotoxicity in primary CLL cells by MTS; format: cell-based, Human; conditions: 48h (24h in Supplementary Figure 6)
ABC-DLBCL cell lines = experiment: Proliferation of ABC-DLBCL cell lines by MTS; format: cell-based
primary CLL cells [7] = experiment: Apoptosis of primary CLL cells by annexin-V/PI in FBS or human serum; format: cell-based; conditions: 10% fetal bovine serum or human serum, 24h
XPO1 [8] = target: T1, XPO1; experiment: XPO1 degradation by SINE compound treatment in HT1080 cells; format: cell-based; conditions: 25-1000 nM, 18 hours
Brain penetration, mouse = format: in vivo
[9] = Plasma accumulation after repetitive dosing; format: in vivo; conditions: data not shown
p53 = experiment: Confocal microscopy of p53 localization in MV4-11; format: cell-based; conditions: MV4-11, confocal microscopy
In short: (§1)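 About 200,000 cells were cytospun onto slides, then fixed, permeabilized, blocked and immunostained for p53 (MV4-11) or NPM1 (OCI-AML3). DNA was counterstained with DAPI, and subcellular localization was imaged by confocal microscopy using merged channels.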

NPM1 = experiment: Confocal microscopy of NPM1 localization in OCI-AML3; format: cell-based
In short: as §1

T1 sequence (O14980 whole entry): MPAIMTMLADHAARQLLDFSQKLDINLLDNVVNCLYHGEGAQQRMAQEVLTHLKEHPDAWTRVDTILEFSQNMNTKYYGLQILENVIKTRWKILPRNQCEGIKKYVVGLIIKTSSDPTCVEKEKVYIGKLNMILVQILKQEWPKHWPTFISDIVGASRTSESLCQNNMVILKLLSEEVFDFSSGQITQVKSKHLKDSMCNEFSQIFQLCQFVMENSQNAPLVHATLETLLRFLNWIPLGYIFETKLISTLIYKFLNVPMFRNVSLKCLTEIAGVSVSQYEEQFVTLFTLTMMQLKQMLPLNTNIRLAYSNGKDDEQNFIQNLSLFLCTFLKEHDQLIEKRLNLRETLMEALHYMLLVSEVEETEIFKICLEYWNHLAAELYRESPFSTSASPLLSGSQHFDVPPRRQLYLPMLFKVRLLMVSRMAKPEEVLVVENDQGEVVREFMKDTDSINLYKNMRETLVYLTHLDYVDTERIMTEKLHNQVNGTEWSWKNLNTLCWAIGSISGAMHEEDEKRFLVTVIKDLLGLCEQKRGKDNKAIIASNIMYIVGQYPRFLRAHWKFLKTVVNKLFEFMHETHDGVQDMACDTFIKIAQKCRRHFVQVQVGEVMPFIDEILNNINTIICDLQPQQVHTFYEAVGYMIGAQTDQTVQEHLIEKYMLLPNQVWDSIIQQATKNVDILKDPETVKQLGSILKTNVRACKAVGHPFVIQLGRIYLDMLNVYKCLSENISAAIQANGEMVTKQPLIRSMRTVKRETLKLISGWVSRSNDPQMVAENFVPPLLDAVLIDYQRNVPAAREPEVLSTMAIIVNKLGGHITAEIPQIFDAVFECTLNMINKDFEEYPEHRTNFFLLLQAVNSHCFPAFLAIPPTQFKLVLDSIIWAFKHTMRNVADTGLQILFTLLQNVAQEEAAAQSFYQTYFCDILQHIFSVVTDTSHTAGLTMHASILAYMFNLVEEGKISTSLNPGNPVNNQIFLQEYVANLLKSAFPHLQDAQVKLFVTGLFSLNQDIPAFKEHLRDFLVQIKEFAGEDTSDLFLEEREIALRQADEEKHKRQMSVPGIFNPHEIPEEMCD

Time post-treatment at which XPO1 total protein was decreased (XPO1 [1]): ≤ 4 h
Incubation time with XPO1 to completely inhibit XPO1 binding to PKI NES (XPO1 [2]): 60 min
SMILES: O=C(/C=C\n1cnc(-c2cc(C(F)(F)F)cc(C(F)(F)F)c2)n1)NNc1cnccn1 [KPT-330, selinexor, reference compound]
White blood cell count (WBC) vs vehicle (MV4-11; 20 mg/kg 2x/week): significantly reduced WBC
Time of treatment to nuclear retention of IkB (IkB): ≤ 8 h
IC50 (primary AML samples): 100 nM

Mean Concentration at 2h post dose Brain (Brain penetration, rat; Rat, po 5 mg/kg): 70 ng·h/g
Mean Concentration at 2h post dose Plasma (Brain penetration, rat; Rat, po 5 mg/kg): 320 ng·h/mL
Kp at 2 h (Brain penetration, rat; rat, brain/plasma, po, 5 mg/kg): 0.22
Mean Concentration at 2h post dose Brain ([3]; Monkey, po 10 mg/kg): <32 ng·h/g
Mean Concentration at 2h post dose Plasma ([3]; Monkey, po 10 mg/kg): 1310 ng·h/mL
Kp at 2 h ([3]; monkey, brain/plasma, po, 10 mg/kg): < 0.02
Reversibility of conjugation to XPO1 (XPO1 [5]): slowly reversible manner
Time post-treatment at which XPO1 total protein was decreased (XPO1 [1]): ≤ 4 h
Mean Concentration at 2h post dose Brain (Brain penetration, mouse; Mouse, po 5 mg/kg): 105 ng·h/g
Mean Concentration at 2h post dose Plasma (Brain penetration, mouse; Mouse, po 5 mg/kg): 550 ng·h/mL
Kp at 2 h (Brain penetration, mouse; mouse, brain/plasma, po, 5 mg/kg): 0.19
Incubation time with XPO1 to completely inhibit XPO1 binding to PKI NES (XPO1 [2]): 60 min
SMILES: NC(=O)/C(=C/n1cnc(-c2cc(C(F)(F)F)cc(C(F)(F)F)c2)n1)c1cncnc1 [KPT-8602]
Proliferation of GC-DLBCL cell lines (GC-DLBCL cell lines): inhibited proliferation
Median OS ([4]; Fig.4A cohort, 15 mg/kg daily, oral gavage, vehicle 33 days): 70 days
Percentage of CD5+ B-cells in peripheral blood vs vehicle or KPT-8602 2x/week ([4]; Fig.4B, 15 mg/kg daily, three weeks post-treatment, p<0.001): significantly lower
Spleen size at study removal vs all other groups ([4]; Fig.4C, 15 mg/kg daily, p<0.001): significantly smaller
Spleen size vs vehicle or ibrutinib alone ([4]; Fig.4F cohort, KPT-8602 15 mg/kg daily, p<0.001): significantly smaller
Change in body weight ([4]; daily treatment, after 28 days): did not cause a significant change in body weight
Killing of primary CLL cells vs vehicle (primary CLL cells [6]): induced dose-dependent killing of primary CLL cells
White blood cell count (WBC) vs vehicle (MV4-11; 15 mg/kg daily and x2/week): significantly reduced WBC
Proliferation of ABC-DLBCL cell lines (ABC-DLBCL cell lines): inhibited proliferation
Time of treatment to nuclear retention of IkB (IkB): ≤ 8 h
IC50 (primary AML samples): 300 nM
Apoptosis of CLL cells in FBS and HS (primary CLL cells [7]): effective in inducing apoptosis of CLL cells in both FBS and HS
XPO1 degradation (XPO1 [8]): induces XPO1 degradation in HT1080 cells in a dose-dependent manner
Accumulation in plasma after repetitive dosing [9]: does not accumulate in plasma after repetitive dosing
Accumulation of p53 in the nucleus (p53): significant accumulation
Accumulation of NPM1 in the nucleus (NPM1): significant accumulation

SMILES: C=CC(=O)N1CCC[C@@H](n2nc(-c3ccc(Oc4ccccc4)cc3)c3c(N)ncnc32)C1 [ibrutinib, reference compound]
Median OS ([4]; Fig.4D cohort, ibrutinib 20 mg/kg daily, vehicle 20 days): 26 days
